Assays:
Type in all cases: functional, cell-based
[1] = test system: HepG2; assay: Cytotoxicity against human HepG2 cells assessed as growth inhibition after 48 hrs by MTT assay; conditions: HepG2, 48 h
Method in brief: (§1)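 Cells grown in DMEM with 10% FBS and seeded at 6 × 10^4 cells/mL. Five concentrations per compound added from DMSO, each tested in triplicate. Incubated 48 h at 37 °C under 5% CO2. MTT (4 mg/mL) added, then 4 h further incubation. Medium removed, formazan dissolved in DMSO, absorbance read at 570 nm. IC50 reported as mean ± SD of triplicate experiments. Doxorubicin served as positive control.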

[2] = test system: A549; assay: Cytotoxicity against human A549 cells assessed as growth inhibition after 48 hrs by MTT assay; conditions: A549, 48 h; method in brief: as §1
[3] = test system: AGS; assay: Cytotoxicity against human AGS cells assessed as growth inhibition after 48 hrs by MTT assay; method in brief: as §1
[4] = test system: MCF7; assay: Cytotoxicity against human MCF7 cells assessed as growth inhibition after 48 hrs by MTT assay; conditions: MCF7, 48 h; method in brief: as §1
[5] = test system: K562; assay: Cytotoxicity against human K562 cells assessed as growth inhibition

Row | SMILES | IC50 [1] | IC50 [2] | IC50 [3] | IC50 [4] | IC50 [5]
1 | C=C1C2=CC(=O)O[C@]2(OC)C[C@H]2[C@H]1[C@@H](O)[C@H](OC(C)=O)[C@@]1(O)C(C)(C)CC[C@H](OC(C)=O)[C@]21C | 38.9 µM | > 50 µM | > 50 µM | > 50 µM | –
2 | CO[C@@]12C[C@H]3[C@@H](C[C@H](OC(C)=O)[C@@]4(O)C(C)(C)C[C@H](OC(C)=O)[C@H](OC(C)=O)[C@]34C)[C@](C)(O)C1=CC(=O)O2 | 47.2 µM | > 50 µM | 29.1 µM | > 50 µM | –
3 | COC(=O)CC1=C(C)[C@@H]2[C@@H](OC(C)=O)[C@H](OC(C)=O)[C@@]3(O)C(C)(C)CC[C@H](OC(C)=O)[C@]3(C)[C@H]2CC1=O | 18.5 µM | 25.2 µM | 48.3 µM | 7.9 µM | –
4 | CC(=O)O[C@H]1CCC(C)(C)[C@]2(O)[C@@H](OC(C)=O)[C@H](O)c3c(cc4occc4c3C)[C@@]12C | > 50 µM | > 50 µM | > 50 µM | > 50 µM | –
5 | CC(=O)OC1CC(C)(C)[C@]2(O)C[C@H](O)[C@H]3[C@@H](C)C4=CC(=O)O[C@]4(O)C[C@@H]3[C@@]2(C)[C@H]1OC(C)=O (stereo partly drawn) | > 50 µM | 31.9 µM | > 50 µM | 36.1 µM | –
6 | C#C[C@@]12O[C@]1(C=O)[C@]1(C)CC[C@H]3C(C)(C)CCC[C@]3(C)[C@H]1CC2=O [ESCOBARINE A] | – | – | – | – | 2.52 µM
7 | COC(=O)CC1=C(C)C2=C[C@H](OC(C)=O)[C@@]3(O)C(C)(C)CC[C@H](OC(C)=O)[C@]3(C)[C@H]2CC1=O | 4.7 µM | 14.6 µM | > 50 µM | 2.1 µM | –
8 | C=C1C2=CC(=O)O[C@]2(OC)C[C@H]2[C@H]1[C@@H](O)C[C@@]1(O)C(C)(C)CC[C@H](OC(C)=O)[C@]21C | 34.7 µM | > 50 µM | > 50 µM | > 50 µM | –
9 | COC(CC1=C(C)[C@@H]2[C@@H](OC(C)=O)[C@H](OC(C)=O)[C@@]3(O)C(C)(C)CC[C@H](OC(C)=O)[C@]3(C)[C@H]2CC1=O)OC | 10.6 µM | 31.8 µM | 45.8 µM | 15.6 µM | –
10 | CC(=O)O[C@H]1CCC(C)(C)C2=CC(=O)c3c(cc4occc4c3C)[C@]21C | > 50 µM | 24.8 µM | 6.5 µM | > 50 µM | –
11 | COc1cccc2c1C(=O)c1c(O)c3c(c(O)c1C2=O)C[C@@](O)(C(=O)CO)C[C@@H]3O[C@H]1C[C@H](N)[C@H](O)[C@H](C)O1 [DOXORUBICIN] | 0.59 µM | 0.74 µM | 1.2 µM | 0.94 µM | –
12 | CC(=O)O[C@@H]1[C@@H]2[C@H](C=C3OC(=O)C=C3[C@@]2(C)O)[C@@]2(C)[C@@H](OC(C)=O)CCC(C)(C)[C@]2(O)[C@H]1OC(C)=O | > 50 µM | > 50 µM | > 50 µM | 41.2 µM | –
13 | CO[C@@]12C[C@H]3[C@@H](CC[C@@]4(O)C(C)(C)C[C@H](OC(C)=O)[C@H](OC(C)=O)[C@]34C)[C@@H](C)C1=CC(=O)O2 | > 50 µM | > 50 µM | > 50 µM | 46.1 µM | –
14 | CC(=O)O[C@H]1CC(C)(C)[C@]2(O)CC[C@H]3[C@@H](C)C4=CC(=O)OC4=C[C@@H]3[C@@]2(C)[C@H]1OC(C)=O | > 50 µM | > 50 µM | > 50 µM | > 50 µM | –

Reference: ChEMBL document CHEMBL2385012, “Caesalpins A-H, bioactive cassane-type diterpenes from the seeds of Caesalpinia minax” (J Nat Prod, 2013)
